Active and inactive are the calls of the source. No cut-off for these calls is given here.

A short description of data set [1]: Solubility of the compound at 100 uM. The format is physicochemical. In outline:
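Compounds checked for solubility in assay buffer at 100 µM.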

In data set [2] the target is T1, Amine oxidase [flavin-containing] A (Homo sapiens, UniProt P21397).
T1 sequence (P21397 whole entry): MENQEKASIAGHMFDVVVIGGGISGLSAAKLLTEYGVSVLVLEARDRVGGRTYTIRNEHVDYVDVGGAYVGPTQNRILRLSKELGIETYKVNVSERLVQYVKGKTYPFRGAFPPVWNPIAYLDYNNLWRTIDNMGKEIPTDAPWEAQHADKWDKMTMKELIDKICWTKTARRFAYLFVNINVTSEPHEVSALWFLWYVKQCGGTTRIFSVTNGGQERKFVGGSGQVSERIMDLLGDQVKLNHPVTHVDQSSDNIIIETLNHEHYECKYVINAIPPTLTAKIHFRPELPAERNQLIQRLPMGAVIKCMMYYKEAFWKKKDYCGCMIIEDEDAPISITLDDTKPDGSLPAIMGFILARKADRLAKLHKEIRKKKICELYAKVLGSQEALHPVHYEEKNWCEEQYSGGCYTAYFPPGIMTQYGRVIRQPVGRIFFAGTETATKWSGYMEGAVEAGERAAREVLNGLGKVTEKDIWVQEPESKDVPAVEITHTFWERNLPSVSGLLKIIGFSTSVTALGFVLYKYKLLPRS
Kind of data set: Inhibition of human membrane bound MAO-A expressed in insect cell membranes assessed as reduction in conversion of kynuramine to 4-hydroxyquinoline by spectrophotometric assay. The following applies: read-out: IC50. The essentials: (§1)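 Human MAO-A or MAO-B expressed in insect cell membranes, diluted 1/4000 (A) or 1/2000 (B). Kynuramine at 2×KM: 60 µM for MAO-A, 30 µM for MAO-B. Assay in 50 mM potassium phosphate pH 7.5, 30°C, 1% DMSO, absorbance at 314 nm. Inhibitor varied over 4 orders of magnitude, up to 100 µM. Linear rates from 8-10 assays fitted by 3-parameter regression with bottom fixed at zero; IC50 ± SE of estimate.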

For data set [3], the target named is T2, Amyloid beta-binding alcohol dehydrogenase (Homo sapiens, UniProt Q2L8D9). Kind of data set: Inhibition of ABAD (unknown origin) assessed as residual activity at 100 uM using acetoacetyl-CoA in presence of NADH by spectrophotometric assay relative to control. The essentials: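 Recombinant ABAD at 0.5 µg/mL with NADH 250 µM and acetoacetyl-CoA 120 µM; compound at 100 µM in 1% DMSO, controls with matching DMSO. Buffer 10 mM HEPES, 0.5% gelatin, pH 7.4 at 37°C. NADH consumption read as falling absorbance at 340 nm; reported as % remaining activity ± SEM from two biological repeats, each with three technical repeats.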

Data set [4] in a line: Cytotoxicity against CHOK1 cells assessed as reduction in cell viability after 24 hrs by MTT assay. The format is cell-based, Cricetulus griseus. The following applies: chinese hamster, CHO-K1 cells; read-out: LC50. The essentials:
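CHO-K1 cells grown as ECACC recommends, seeded 8000 per well; compounds from DMSO stocks diluted in F-12 with 10% FBS and 1% pen/strep (final DMSO at most 0.5%), exposed 24 h. Medium then replaced with 10 µM MTT for about 3 h, formazan dissolved in DMSO, absorbance read at 570 nm (650 nm reference). LC50 from control-subtracted triplicates by four-parameter regression; mean ± SEM of 3 independent runs.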
In general terms: Formazan colour is commonly taken as a measure of viable cells.

In data set [5] the target is T3, peroxidase (horseradish peroxidase) (Raphanus sativus, UniProt K7N5L9). Kind of data set: Inhibition of horse radish peroxidase assessed as residual activity at 5 uM by amplex red dye based fluorescence assay. To be noted: horseradish peroxidase (isolated enzyme), probe Amplex Red, read-out: Activity. The essentials: (§2)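 HRP (0.02 U/mL) given H2O2 20 µM directly as substrate plus Ampliflu Red 20 µM in 50 mM potassium phosphate pH 7.4. Compound at 50 or 5 µM, 1% DMSO; controls DMSO only. Resorufin fluorescence read at ex 535/em 595 nm, 30°C, as remaining HRP activity.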
T3 sequence (K7N5L9 whole entry): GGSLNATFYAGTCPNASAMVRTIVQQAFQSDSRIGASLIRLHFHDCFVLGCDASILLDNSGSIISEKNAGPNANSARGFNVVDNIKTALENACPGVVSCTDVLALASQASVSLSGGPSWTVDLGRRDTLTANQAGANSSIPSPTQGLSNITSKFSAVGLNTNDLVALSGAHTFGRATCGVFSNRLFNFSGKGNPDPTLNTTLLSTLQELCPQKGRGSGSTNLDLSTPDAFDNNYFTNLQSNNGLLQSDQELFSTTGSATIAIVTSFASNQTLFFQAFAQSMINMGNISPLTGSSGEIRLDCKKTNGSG

A further data set deals with Peroxidase (Raphanus sativus, UniProt K7N5L9). In words: Inhibition of horse radish peroxidase assessed as residual activity by amplex red dye based fluorescence assay. In outline:
as §2

Data set [6] has as its target T4, Amine oxidase [flavin-containing] B (Homo sapiens, UniProt P27338).
T4 sequence (P27338 whole entry): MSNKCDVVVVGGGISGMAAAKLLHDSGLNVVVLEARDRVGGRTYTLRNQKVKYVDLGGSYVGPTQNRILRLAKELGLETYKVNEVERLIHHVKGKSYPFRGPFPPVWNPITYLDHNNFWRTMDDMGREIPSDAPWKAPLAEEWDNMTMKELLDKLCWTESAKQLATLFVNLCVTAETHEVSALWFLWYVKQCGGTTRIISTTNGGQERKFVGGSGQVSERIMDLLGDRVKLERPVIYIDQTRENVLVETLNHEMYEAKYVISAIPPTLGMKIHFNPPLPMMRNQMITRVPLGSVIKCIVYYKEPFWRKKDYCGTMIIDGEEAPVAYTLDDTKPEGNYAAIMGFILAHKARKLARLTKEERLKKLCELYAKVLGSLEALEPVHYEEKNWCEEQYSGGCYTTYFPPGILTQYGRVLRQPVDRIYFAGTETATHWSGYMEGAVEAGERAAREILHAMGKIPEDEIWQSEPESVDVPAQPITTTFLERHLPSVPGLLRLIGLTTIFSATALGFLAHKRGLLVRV
In words: Inhibition of human membrane bound MAO-B expressed in insect cell membranes assessed as reduction in conversion of kynuramine to 4-hydroxyquinoline by spectrophotometric assay. To be noted: read-out: IC50. In outline:
as §1

Data set [7] has as its target T3, peroxidase (horseradish peroxidase). Kind of data set: Inhibition of horse radish peroxidase assessed as residual activity at 50 uM by amplex red dye based fluorescence assay. The following applies: horseradish peroxidase (isolated enzyme), probe Amplex Red, read-out: Activity. The essentials: as §2
Data set [8] is described as follows: Quenching activity of the compound assessed as reduction in resorufin fluorescence. The format is functional. The essentials: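 Resorufin at 1 µM and 10 µM measured for fluorescence in the presence of compound at 50 µM.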
The target in data set [9] is T1, Amine oxidase [flavin-containing] A. Kind of data set: Inhibition of human purified MAO-A expressed in insect cell membranes assessed as reduction in conversion of kynuramine to 4-hydroxyquinoline by spectrophotometric assay.
For data set [10], the target named is T2, Amyloid beta-binding alcohol dehydrogenase. Kind of data set: Inhibition of ABAD (unknown origin) by spectrophotometric assay.
A short description of data set [11]: Lipophilicity of the compound assessed as capacity factor at pH 3.5 by HPLC analysis. The format is physicochemical. To be noted: buffer. The essentials:
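Capacity factor k from gradient HPLC on reversed-phase C18 in acid polar organic mode, pH ~3.5.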

Peroxidase, sequence (K7N5L9 whole entry): as the sequence (K7N5L9 whole entry) above

In general, IC50 refers to the midpoint of a concentration-inhibition curve. As to `Oc1ccccc1NC(=S)Nc1ccc2[nH]ccc2c1`, the solubility result in data set [1] is “Soluble”. Also, the half-inhibitory concentration (IC50) worked out at 14 µM in data set [2], 0.8 µM on Peroxidase, 4 µM in data set [6] and 39 µM in data set [9] (read-out: IC50). Also, the Activity in data set [3] came to 85%. Besides, the CC50 at 24 h in [4] was 509 µM. In addition, in data set [5], the activity at 5 µM came to 43.9%. In data set [7], the activity at 50 µM came to 36.9%. Moreover, the Activity result in [8] is “inactive”.

`O=C(C(c1ccccc1)n1cnc2[nH]ncc2c1=S)N1CCCCCC1` (stereo unspecified) registered a concentration for half-maximal inhibition (IC50) in data set [10] of 0.092 µM.

Take `Oc1c(Cl)cc(NC(=S)Nc2ccc3[nH]ccc3c2)cc1Cl`: in data set [1], the solubility entry is listed as “Soluble”. The IC50 is more than 100 µM in [2], 1.06 µM at Peroxidase, 17 µM in data set [6] and “Not Active” in [9]. In addition, the Activity in data set [3] stood at 39%. Also, the CC50 at 24 h in data set [4] came out at 523 µM. For the same compound, the activity at 5 µM in data set [5] was found to be 48.6%. The activity at 50 µM in [7] came out at 23.9%. Besides, the Activity result in data set [8] is “inactive”. The K in data set [11] turned out to be 3.975.

On to `S=C(Nc1ccc(Br)cc1)Nc1ccc2[nH]ccc2c1`, for which the solubility entry in [1] was “Soluble”. Further, the IC50 in data set [2] amounted to 23 µM; in data set [6], 58 µM; in data set [9] (read-out: IC50), 5.9 µM. The Activity in data set [3] was found to be 83%. Further, the CC50 at 24 h in [4] came out at 220 µM. In addition, the activity at 5 µM in [5] amounted to 82%. Also, the activity at 50 µM in data set [7] came out at 52.8%. The Activity entry in [8] is “inactive”. Moreover, the K in data set [11] is 4.355.

For `Oc1ccc(NC(=S)Nc2ccc3[nH]ccc3c2)cc1Cl`, the solubility entry in [1] was “Soluble”. Moreover, the IC50 came out at 58 µM in data set [2], 1.01 µM on Peroxidase, 8.6 µM in data set [6] and 58 µM in data set [9] (read-out: IC50). In addition, the Activity in data set [3] stood at 49.1%. Also, the CC50 at 24 h in [4] was determined as 447 µM. In addition, the activity at 5 µM in data set [5] is 39.9%. In addition, in data set [7], the activity at 50 µM was found to be 26.4%. In addition, in data set [8], the Activity result is “inactive”. Moreover, the K in [11] is recorded as 3.76.

For `Oc1ccc(CNC(=S)Nc2ccc3[nH]ccc3c2)cc1O`, in [1], the solubility entry is on record as “Soluble”. Also, the Activity in data set [3] came out at 81.5%. The CC50 at 24 h in data set [4] came out at 471 µM. Also, in data set [5], the activity at 5 µM is 38.3%. Besides, the IC50 on Peroxidase is 0.8 µM; in [9] it was “Not Active”. In data set [7], the activity at 50 µM is 31.2%. In addition, the Activity result in data set [8] is “inactive”.

With `Oc1ccc(NC(=S)Nc2ccc3[nH]ccc3c2)cc1`, the solubility entry in [1] was “Soluble”. The IC50 in data set [2] is more than 100 µM; on Peroxidase it was 1.01 µM; in data set [6], 17 µM; in data set [9], “Not Active”. Moreover, the Activity in [3] was 90.9%. Besides, in data set [4], the CC50 at 24 h stood at 848 µM. For the same compound, the activity at 5 µM in [5] worked out at 41.5%. Further, in [7], the activity at 50 µM was 31%. The Activity entry in [8] is “inactive”.
